TRPC6 act – mouse TRPC6 channel activators, primary screen, cell-based, HEK293, membrane potential dye; AID 2550, 2010; HEK293-TRPC6 membrane potential dye fluorescence; hits give high values; B-score at 10 µM; Short transient receptor potential channel 6 (Mus musculus), Q61143; hit rate 0.13% among 310,000;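 active means B-score of the integrated fluorescence ratio above library mean plus 3 SD, and starting fluorescence ratio within library mean plus 5 SD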;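 further: higher score means more depolarization so channel activation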
TRPC4 PAM – positive allosteric modulators of TRPC4, primary screen, cell-based, mouse TRPC4beta, HEK293 mu-opioid, Fluo-4 calcium; Short transient receptor potential channel 4 (Mus musculus), Q9QUQ5; hit rate 0.42% among 310,000; DAMGO EC20, Fluo-4 Ca2+ flux; hits give high values; B-score at 10 µM;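 active means B-score of calcium response area above 5 SD of library B-scores, with initial fluorescence ratio within 5 SD of library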;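 further: B-score of integrated fluorescence ratio over time as area under calcium response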
Target sequence (Q9QUQ5 whole entry, looked up): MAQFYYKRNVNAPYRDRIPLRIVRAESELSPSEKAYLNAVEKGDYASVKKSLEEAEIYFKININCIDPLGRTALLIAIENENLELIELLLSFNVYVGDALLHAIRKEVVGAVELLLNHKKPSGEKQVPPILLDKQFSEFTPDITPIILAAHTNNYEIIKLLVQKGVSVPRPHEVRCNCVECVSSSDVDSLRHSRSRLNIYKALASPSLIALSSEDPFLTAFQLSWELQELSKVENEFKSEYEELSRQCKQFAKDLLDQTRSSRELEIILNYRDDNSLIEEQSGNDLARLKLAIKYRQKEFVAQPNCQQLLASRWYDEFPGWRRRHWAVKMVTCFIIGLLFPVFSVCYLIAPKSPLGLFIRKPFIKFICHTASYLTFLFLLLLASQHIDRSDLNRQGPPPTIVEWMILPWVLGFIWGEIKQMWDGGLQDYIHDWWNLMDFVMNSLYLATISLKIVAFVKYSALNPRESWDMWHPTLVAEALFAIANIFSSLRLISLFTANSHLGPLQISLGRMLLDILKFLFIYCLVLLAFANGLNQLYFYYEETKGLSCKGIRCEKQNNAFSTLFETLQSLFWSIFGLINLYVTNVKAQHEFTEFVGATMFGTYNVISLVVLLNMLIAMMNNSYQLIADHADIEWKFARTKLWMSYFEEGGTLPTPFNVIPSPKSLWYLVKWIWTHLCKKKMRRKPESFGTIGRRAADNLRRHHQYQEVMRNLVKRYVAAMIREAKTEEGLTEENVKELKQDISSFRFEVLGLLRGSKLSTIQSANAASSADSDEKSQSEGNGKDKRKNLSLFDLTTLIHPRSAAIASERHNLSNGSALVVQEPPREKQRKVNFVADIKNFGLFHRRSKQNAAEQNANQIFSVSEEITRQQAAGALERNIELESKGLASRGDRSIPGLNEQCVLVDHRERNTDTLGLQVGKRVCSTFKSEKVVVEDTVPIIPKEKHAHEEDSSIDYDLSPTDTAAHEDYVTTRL
TRPC6 inhibitor – mouse TRPC6 channel inhibitors, primary screen, cell-based, HEK293, membrane potential dye; AID 2553, 2010; ACh-evoked depolarization; hits give low values; B-score at 10 µM; hit rate 1.1% among 310,000; Short transient receptor potential channel 6 (Mus musculus), Q61143;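 active means B-score under library mean minus 3 SD, initial fluorescence not abnormally high, positive integrated signal ratio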;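 further: B-score derived from integrated fluorescence ratio over the kinetic read; more negative B-score means stronger inhibition of depolarization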
TRPC4 agonist – activators of mouse TRPC4 channel, primary screen, Fluo4 calcium, HEK293 TRPC4beta/mu-opioid cells. Short transient receptor potential channel 4 (Mus musculus), Q9QUQ5. Fluo4 calcium fluorescence; hits give high values. B-score at 10 µM. hit rate 0.49% among 310,000. AID 2237, 2010;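 active means B-score above 5 SD of library B-scores, and initial fluorescence ratio not above library mean plus 5 SD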;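 further: positive B-score marks a calcium rise read as TRPC4 activation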
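Test system: HEK293 cells stably co-expressing mouse TRPC4beta and mu-opioid receptor | Schedule: Fluo4 dye loading 45 min at room temperature, 110 s recording | Measured by: Kinetic Fluo4 calcium fluorescence, 5 s baseline at 1 Hz | Evaluation: B score of integrated ratio | Controls: Buffer (low) and maximal DAMGO (high)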
TRPC4 inh – inhibitors of mouse TRPC4 channel, primary screen, Fluo4 calcium, HEK293 TRPC4beta/mu-opioid cells | Short transient receptor potential channel 4 (Mus musculus), Q9QUQ5 | DAMGO-evoked Fluo4 calcium flux; hits give low values | B-score at 10 µM | hit rate 0.39% among 300,000;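 active means B-score over 3 SD under the library average, no early fluorescence shift, positive overall ratio signal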
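System: stable TRPC4beta/mu-opioid receptor HEK293 cells; Dosing: single-point compound dosing; Measured by: Fluo4 Ca2+ flux fluorescence; Read-out basis: per-well B score of integrated baseline-normalized Fluo4 ratio.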
TRPC4 sel inh 2 – second selectivity test of TRPC6 inhibitors: effect on mouse TRPC4; shares compounds with TRPC6 inhibitor; HEK293 TRPC4/MOR, membrane potential dye fluorescence; channel activated by saturating DAMGO dose; inhibition, % at 10 µM; hit rate 42% among 920; AID 2776;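 active means compounds whose fluorescence signal differed from control wells by over 3 SD, either direction, in both duplicate plates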
TRPC4 spec – mouse TRPC4 modulation by TRPC6 hits, confirmation, selectivity assay for TRPC6 inhibitor project, cell-based, HEK293 TRPC4/mu-opioid, membrane potential dye. shares compounds with TRPC6 inhibitor. hit rate 61% among 920. AID 2777, 2010. membrane potential fluorescence. activity change, negative = inhibition, % at 10 µM;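 active means rise or fall in signal beyond 3 SD of buffer-only wells in both replicate plates, either sign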;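 further: integrated kinetic ratio of fluorescence range over baseline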
HEK293 MPD ctr 2-1 – nonspecific membrane potential effects, parental HEK293, confirmation, counter-screen for TRPC6 inhibitor project, cell-based, second counter screen; shares compounds with TRPC6 inhibitor; parental HEK293 membrane potential dye fluorescence; maximal acetylcholine challenge after compound addition; signal change vs control, % at 10 µM; hit rate 31% among 920; AID 2779, 2010;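 active means membrane potential signal moving either way by over 3 SD of the maximum-effect control, in both duplicate plates, meaning non-specific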
HEK293 MPD ctr-1 – membrane potential modulation in parental HEK293, confirmation, counter-screen for TRPC6 inhibitor project, cell-based | shares compounds with TRPC6 inhibitor | parental HEK293 membrane potential dye fluorescence | membrane potential signal change, % at 10 µM | hit rate 60% among 920;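 active means membrane potential signal shifting up or down by more than 3 SD of buffer-only wells, on both duplicate plates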
HEK293 MPD ctr-2 – parental HEK293 membrane potential modulation, confirmation, counter-screen for TRPC6 modulator project, cell-based | AID 488924, 2010 | membrane potential dye fluorescence | membrane potential signal change, % at 10 µM | shares compounds with TRPC6 inhibitor | hit rate 51% among 2,400;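 active means membrane potential signal moves up or down beyond 5 SD from buffer-only wells, on both duplicate plates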
HEK293 MPD ctr 2-2 – second check of TRPC6 modulator effects in parental HEK293 cells; membrane potential dye fluorescence; after compound, maximal acetylcholine stimulation; shares compounds with TRPC6 inhibitor; inhibition, % at 10 µM; hit rate 14% among 2,400;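 active means membrane potential signal drops by more than 5 SD from the mean control signal, in both duplicate plates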;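 further: plate controls were acetylcholine ECmax control wells for no effect and buffer only wells for full effect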
TRPC4/MOR mod – TRPC4 modulation by TRPC6 hit compounds, confirmation, selectivity assay for TRPC6 modulator project, cell-based, HEK293 TRPC4/mu-opioid, membrane potential dye, mouse | membrane potential fluorescence | hit rate 69% among 2,400 | percent change from control (negative = decrease, positive = increase), % at 10 µM | shares compounds with TRPC6 inhibitor;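 active means membrane potential signal moved up or down beyond 5 SD of buffer control wells, in both duplicate plates, actives on both sides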;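 further: plate controls were assay buffer wells for no effect and DAMGO maximal-effect wells for full effect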
TRPC4/MOR inh 2 – second check of whether TRPC6 modulators also affect mouse TRPC4. shares compounds with TRPC6 inhibitor. HEK293 TRPC4/mu-opioid, membrane potential dye fluorescence; stimulated with maximal-effect DAMGO. inhibition, % at 10 µM. hit rate 55% among 2,400. AID 488928;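 active means drop in membrane potential signal beyond 5 SD of the control wells in both duplicate plates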;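 further: TRPC4 counter screen for TRPC6 hits run under conditions tuned for TRPC6 not TRPC4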
TRPC6 block conf – mouse TRPC6 channel inhibitors, confirmation, HEK293 cells, membrane potential dye, duplicate; shares compounds with TRPC6 inhibitor; ACh-evoked depolarization; inhibition, % at 10 µM; hit rate 43% among 3,300;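 active means fluorescence ratio falls more than 5 SD below the full-stimulation control mean, in both duplicate runs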;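 further: integrated fluorescence ratio of peak minus minimum over baseline after agonist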
TRPC6 act confirm – mouse TRPC6 channel activators, confirmation, HEK293 cells, membrane potential dye, duplicate; hit rate 11% among 2,800; HEK293-TRPC6 membrane potential dye fluorescence, FDSS; shares compounds with TRPC6 inhibitor; activation, % at 10 µM;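 active means ratio signal rise beyond 5 SD above unstimulated control wells' mean, seen in both duplicate runs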;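 further: plate controls were buffer EC0 wells for no effect and acetylcholine ECmax response for full effect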
An asterisk follows results filed as active; i = inactive; . = no result given. An excerpt weighted towards active compounds, which were near 2.3% of everything screened.

SMILES | TRPC6 act | TRPC4 PAM | TRPC6 inhibitor | TRPC4 agonist | TRPC4 inh | HEK293 MPD ctr-2 | HEK293 MPD ctr 2-2 | TRPC4/MOR mod | TRPC4/MOR inh 2 | TRPC6 block conf | TRPC6 act confirm | others
O=C(N/N=C/c1ccc([N+](=O)[O-])s1)c1ccccc1 | i | i | -6.03* | i | i | i | i | i | i | i | i
O=C(Nc1ccccc1C(=O)Nc1nnc(C(F)(F)F)s1)c1ccccc1 | i | i | -6.96* | i | i | . | . | . | . | 84.4%* | i | TRPC4 sel inh 2=i;TRPC4 spec=16.4%*;HEK293 MPD ctr 2-1=i;HEK293 MPD ctr-1=11.0%*
COc1ccccc1NC(=O)CC1COc2ccccc2O1 (stereo unspecified) | i | i | i | i | i | . | . | . | . | . | .
O=C(c1ccco1)N1CCCC(c2nc3c(nnn3Cc3ccc(Cl)cc3Cl)c(=O)[nH]2)C1 (stereo unspecified) | i | i | i | i | i | . | . | . | . | . | .
O=C(NCc1ccc(F)cc1)c1cc2c(s1)CS(=O)(=O)C2 | i | i | i | i | i | . | . | . | . | . | .
O=C(NNC(=S)NC(=O)c1cccc([N+](=O)[O-])c1)c1ccc(O)cc1 | i | i | i | i | i | . | . | . | . | . | .
CC(C)(C)c1nn(-c2ccccc2)c2[nH]c(=O)c(CNCc3ccc4c(c3)OCO4)cc12 | i | i | i | i | i | . | . | . | . | . | .
Cc1nc2cc(OCc3cc(C(=O)NC(C)c4cnn(C)c4)no3)ccc2s1 (stereo unspecified) | i | i | i | i | i | . | . | . | . | . | .
CC(O)CSc1nc2c(c(=O)[nH]c(=O)n2C)n1CC(O)COc1ccccc1 (stereo unspecified) | i | i | i | i | i | . | . | . | . | . | .
O=C(Nc1cc(C(F)(F)F)ccc1Cl)c1ccncc1 | i | i | i | i | i | . | . | . | . | . | .
OC(C#CCN1CCCC1)c1ccccc1 (stereo unspecified) | i | i | i | i | i | . | . | . | . | . | .
Cc1nn(CC(=O)NCCC2=CCCCC2)c(C)c1[N+](=O)[O-] | i | i | i | i | i | . | . | . | . | . | .
C=CCc1ccccc1OCCCCN1CCCC1 | i | i | i | i | i | . | . | . | . | . | .
Cc1cc(NC(=O)c2cccs2)n(-c2nc3ccccc3[nH]2)n1 | i | i | i | i | i | . | . | . | . | . | .
Cc1nnc(N/N=C/c2ccccc2C(F)(F)F)n1N | i | i | i | i | i | . | . | . | . | . | .
COc1ccc(Nc2nnc(-c3ccc(C(=O)NCCO)cc3)c3ccccc23)cc1 | i | i | i | i | i | . | . | . | . | . | .
COCc1[nH]nc2c1C(c1cc(OC)c(O)c(OC)c1)C(C#N)=C(N)O2 (stereo unspecified) | i | i | i | i | i | . | . | . | . | . | .
OCCCNc1c2ccccc2nc2ccccc12 | i | i | -6.11* | i | -6* | -231.0%* | i | -36.0%* | 45.5%* | 37.0%* | i
CCOC(=O)Nc1ccc2c(c1)N(CCCN(C)C)c1ccccc1CC2 | i | i | -7.79* | i | i | . | . | . | . | 51.1%* | i | TRPC4 sel inh 2=i;TRPC4 spec=i;HEK293 MPD ctr 2-1=i;HEK293 MPD ctr-1=i
COc1ccc(N2CCc3c(C)nc4c(OC)cc(OC)cc4c32)c(OC)c1 | i | i | i | i | i | . | . | . | . | . | .
CC(C)c1ccccc1OCCNS(C)(=O)=O | i | i | i | i | i | . | . | . | . | . | .
CN1CCN(c2ccc(S(=O)(=O)N3CCCCC3)cc2NC(=O)COc2ccc(F)cc2)CC1 | i | 10* | -5.9* | i | i | i | i | 10.5%* | 74.5%* | i | i
O=C(Nc1ccccc1)c1sccc1Oc1ccc([N+](=O)[O-])cc1F | i | i | i | i | i | . | . | . | . | . | .
CN(C)C(=O)C(CCN1CCC(O)(c2ccc(Cl)cc2)CC1)(c1ccccc1)c1ccccc1 | i | i | -5.44* | 50* | i | 115.0%* | i | 78.5%* | 112.5%* | 61.0%* | .
CC1CCCCN1S(=O)(=O)c1cnc(Cl)c(Br)c1 (stereo unspecified) | 17.6* | i | i | i | i | i | i | i | i | . | 164.5%*
Cc1nc(N2CCCCC2)sc1C(=O)c1cccc([N+](=O)[O-])c1 | i | i | -5.79* | i | i | i | i | i | i | i | i
COc1ccc(N2CCc3c(C)nc4c(OC)cc(OC)cc4c32)cc1 | i | i | -5.72* | i | i | -173.0%* | 75.5%* | -23.5%* | 56.5%* | 55.0%* | i

Screening data: PubChem BioAssay, Johns Hopkins Ion Channel Center
